In ChEMBL document CHEMBL4038313, “Expanding the Antiviral Spectrum of 3-Fluoro-2-(phosphonomethoxy)propyl Acyclic Nucleoside Phosphonates: Diamyl Aspartate Amidate Prodrugs” (J Med Chem, 2017):

Assays:
Human betaherpesvirus 5 [1] = test: Antiviral activity against Human cytomegalovirus AD169 infected in HEL cells assessed as inhibition of virus-induced cytopathic effect; type: functional, cell-based; details: Human betaherpesvirus 5, AD169, HEL
Summary of the method: (§1)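 HEL fibroblast monolayers inoculated with 100 CCID50 HCMV (AD-169, Davis) or 20 PFU VZV (TK+ Oka, TK− 07-1). Adsorbed 1–2 h, inoculum removed, then incubated with compound dilutions. HCMV cytopathicity or VZV plaques scored once untreated infected controls reached completion. EC50 is 50% reduction. SI is CC50/EC50, and the potency ratio is the ratio of EC50s.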

Human alphaherpesvirus 3 [2] = test: Antiviral activity against thymidine kinase deficient Varicella-Zoster virus 07-1 infected in HEL cells assessed as inhibition of plaque formation; type: functional, cell-based; details: Human alphaherpesvirus 3, 07-1, HEL; summary of the method: as §1
[3] = tested on: Human immunodeficiency virus 1; test: Antiviral activity against CCR5 tropic HIV1 BaL infected in human TZM-bl cells assessed as inhibition of virus-induced cytopathic effect preincubated with cells for 30 mins followed by viral infection measured after 48 hrs in presence of p-24 HIV-1 Ag by luciferase reporter gene assay; type: functional, cell-based; details: Human immunodeficiency virus 1, BaL
Summary of the method: (§2)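 TZM-bl cells, 1 × 10^4 per well in DMEM with 10% FBS and 10 mM […], incubated 30 min at 37 °C with compound. Then HIV-1 NL4.3 (X4) or BaL (R5) added at 100 pg p24 Ag per well. After 48 h, cells lysed with luciferase substrate. Tat-induced luminescence read after 10 min dark incubation as a measure of replication.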

[4] = Selectivity index, ratio of CC50 for human TZM-bl cells to EC50 for CCR5 tropic HIV1 BaL infected in human TZM-bl cells; type: toxicity, cell-based; details: read-out: Ratio CC50/EC50
[5] = Selectivity index, ratio of CC50 for human TZM-bl cells to EC50 for CXCR4-tropic HIV-1 NL4-3 infected in human TZM-bl cells; type: toxicity, cell-based; details: read-out: Ratio CC50/EC50
[6] = Cytotoxicity against human HepG2.2.15 cells assessed as cell viability by tetrazolium dye uptake assay; type: cell-based, HepG2 2.2.15
Summary of the method: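 HepG2.2.15 cells (two integrated copies of HBV ayw1 genome) were seeded at 1.5 × 10^4 cells/well in DMEM with 2% FBS, 380 μg/mL G418, glutamine, antibiotics and nonessential amino acids. After 16−24 h, medium with various compound concentrations was added in triplicate and renewed on day 3. After 6 days of treatment, viability was read by MTS uptake and CC50 was calculated.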

Hepatitis B virus = test: Antiviral activity against HBV ayw1 infected in human HepG2(2.2.15) cells assessed as reduction in viral replication by measuring extracellular viral DNA copy number after 6 days by real-time qPCR method; type: functional, cell-based; details: ayw1, HepG2 2.2.15, 144 h
Summary of the method: (§3)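 HepG2.2.15 cells (two copies of HBV ayw1 genome), 1.5 × 10^4/well in DMEM with 2% FBS and 380 μg/mL G418. After 16–24 h, compound added in triplicate, medium with compound renewed at day 3. Supernatant collected at day 6, Pronase-treated, and extracellular HBV DNA measured by TaqMan qPCR (precore/core) against an HBV DNA standard curve. EC50/EC90 derived; CC50 by MTS uptake.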

[7] = Stability of the compound in phosphate buffer of pH 8 at 1 mg after 2 hrs by 31P NMR spectroscopy; type: physicochemical; details: pH 8, 2 h
Summary of the method: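 1 mg compound in 0.2 mL acetone-d6 plus 0.3 mL pH 8 buffer (0.1 M Na2HPO4 adjusted with 0.1 M HCl). In situ 31P NMR (202 MHz) at 37 °C, spectra every 30 min over 14 h.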

[8] = Stability of the compound in buffer of pH 1 at 2 mg after 6 hrs by 31P NMR spectroscopy; type: physicochemical; details: pH 1, 6 h
Summary of the method: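 2.0 mg compound in 0.2 mL acetone-d6 plus 0.3 mL pH 1 buffer (equal parts 0.2 M HCl and 0.2 M KCl). In situ 31P NMR (202 MHz) at 37 °C, spectra every 30 min over 14 h.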

Human betaherpesvirus 5 [9] = test: Antiviral activity against HCMV Davis strain infected in HEL cells assessed as inhibition of virus-induced cytopathic effect; type: functional, cell-based; details: Human betaherpesvirus 5, Davis; summary of the method: as §1
[10] = Selectivity index, ratio of CC50 for HepG2.2.15 cells to EC50 for HBV ayw1 infected in human HepG2(2.2.15) cells assessed as reduction in viral replication by measuring extracellular viral DNA copy; summary of the method: as §3
[11] = tested on: Human immunodeficiency virus 1; test: Antiviral activity against CXCR4-tropic HIV-1 NL4-3 infected in human TZM-bl cells assessed as inhibition of virus-induced cytopathic effect preincubated with cells for 30 mins followed by viral infection measured after 48 hrs in presence of p-24 HIV-1 Ag by luciferase reporter gene assay; type: functional, cell-based; details: Human immunodeficiency virus 1, NL4-3, TZM-bl; summary of the method: as §2
[12] = Cytotoxic activity against HEL cells assessed as alteration of cell morphology after 3 days by microscopic method; type: cell-based; details: human
Summary of the method: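 HEL cells with compound; MCC is the lowest concentration giving microscopically detectable alteration of cell morphology.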

[13] = Cytotoxicity against human TZM-bl cells assessed as cell viability by tetrazolium dye assay; type: cell-based
Human alphaherpesvirus 3 [14] = test: Antiviral activity against thymidine kinase expressing Varicella-Zoster virus Oka strain assessed as inhibition of plaque formation; type: functional; details: Human alphaherpesvirus 3, strain Oka vaccine; summary of the method: as §1

With `CCCCCOC(=O)C[C@H](NP(=O)(CO[C@H](CF)Cn1cc(C)c(=O)[nH]c1=O)Oc1ccccc1)C(=O)OCCCCC` (stereo partly specified) the EC50 (Human betaherpesvirus 5 [1]) was > 31.9 µM, the EC50 (Human alphaherpesvirus 3 [2]) was 23.1 µM and the EC50 [3] was > 43.4 µM. The selectivity ratio [4] was < 1, the selectivity ratio [5] was < 1 and the CC50 [6] was 33.5 µM. For the same molecule, the EC50 (Hepatitis B virus) was 42.4 µM, the EC90 (Hepatitis B virus) was > 100 µM and the Stability [7] was “Unstable”. For the same molecule, the Stability [8] was “Unstable”, the EC50 (Human betaherpesvirus 5 [9]) was > 31.9 µM and the “Ratio CC50/EC50” value [10] was <1. The EC50 [11] was > 43.4 µM, the MCC at 72 h [12] was 159 µM and the CC50 [13] was 43.4 µM. It also gave an EC50 (Human alphaherpesvirus 3 [14]) of 19.7 µM.
